Assay results as given in ChEMBL document CHEMBL3865819, “Myrsinane, Premyrsinane, and Cyclomyrsinane Diterpenes from Euphorbia falcata as Potassium Ion Channel Inhibitors with Selective G Protein-Activated Inwardly Rectifying Ion Channel (GIRK) Blocking Effects” (J Nat Prod, 2016).

How the values were obtained:
Type in all cases: cell-based
[1] = molecular target: T1, Kir3.1/Kir3.4 (Homo sapiens) (UniProt P48549+P48544); experiment: Inhibition of GTPgammaS-induced activation of GIRK1/4 (unknown origin) expressed in HEK293 cells assessed as decrease in channel current at 1 uM after 2 mins at -40 mV holding potential by automated patch-clamp electrophysiology assay
In short: (§1)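 Whole-cell automated planar patch clamp on HEK-293 cells stably expressing GIRK1/4 (Kir3.1/3.4). Internal solution carries 0.9 mM GTPγS to activate channels; bath switched from 4 mM K+ to high-K+ (25 mM KCl) external, pH 7.4. Step to 60 mV, ramp to −140 mV, 100 ms at −140 mV, ~0.1 Hz; inward current read at −140 mV. After 3 min control, 1 then 10 μM for ~2 min each; K+-free solution baseline; two to three cells.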

[2] = molecular target: T1, Kir3.1/Kir3.4 (Homo sapiens); experiment: Inhibition of GTPgammaS-induced activation of GIRK1/4 (unknown origin) expressed in HEK293 cells assessed as decrease in channel current at 10 uM after 2 mins at -40 mV holding potential by automated patch-clamp electrophysiology assay; in short: as §1
hERG (KCNH2) [3] = molecular target: T2, hERG (KCNH2) (Homo sapiens, UniProt Q12809); experiment: Inhibition of human ERG expressed in HEK293 cells assessed as decrease in channel current at 3 uM after 3 mins at -80 mV holding potential by automated patch-clamp electrophysiology assay; conditions: HEK293 cells that express hERG
T2 sequence (Q12809 whole entry): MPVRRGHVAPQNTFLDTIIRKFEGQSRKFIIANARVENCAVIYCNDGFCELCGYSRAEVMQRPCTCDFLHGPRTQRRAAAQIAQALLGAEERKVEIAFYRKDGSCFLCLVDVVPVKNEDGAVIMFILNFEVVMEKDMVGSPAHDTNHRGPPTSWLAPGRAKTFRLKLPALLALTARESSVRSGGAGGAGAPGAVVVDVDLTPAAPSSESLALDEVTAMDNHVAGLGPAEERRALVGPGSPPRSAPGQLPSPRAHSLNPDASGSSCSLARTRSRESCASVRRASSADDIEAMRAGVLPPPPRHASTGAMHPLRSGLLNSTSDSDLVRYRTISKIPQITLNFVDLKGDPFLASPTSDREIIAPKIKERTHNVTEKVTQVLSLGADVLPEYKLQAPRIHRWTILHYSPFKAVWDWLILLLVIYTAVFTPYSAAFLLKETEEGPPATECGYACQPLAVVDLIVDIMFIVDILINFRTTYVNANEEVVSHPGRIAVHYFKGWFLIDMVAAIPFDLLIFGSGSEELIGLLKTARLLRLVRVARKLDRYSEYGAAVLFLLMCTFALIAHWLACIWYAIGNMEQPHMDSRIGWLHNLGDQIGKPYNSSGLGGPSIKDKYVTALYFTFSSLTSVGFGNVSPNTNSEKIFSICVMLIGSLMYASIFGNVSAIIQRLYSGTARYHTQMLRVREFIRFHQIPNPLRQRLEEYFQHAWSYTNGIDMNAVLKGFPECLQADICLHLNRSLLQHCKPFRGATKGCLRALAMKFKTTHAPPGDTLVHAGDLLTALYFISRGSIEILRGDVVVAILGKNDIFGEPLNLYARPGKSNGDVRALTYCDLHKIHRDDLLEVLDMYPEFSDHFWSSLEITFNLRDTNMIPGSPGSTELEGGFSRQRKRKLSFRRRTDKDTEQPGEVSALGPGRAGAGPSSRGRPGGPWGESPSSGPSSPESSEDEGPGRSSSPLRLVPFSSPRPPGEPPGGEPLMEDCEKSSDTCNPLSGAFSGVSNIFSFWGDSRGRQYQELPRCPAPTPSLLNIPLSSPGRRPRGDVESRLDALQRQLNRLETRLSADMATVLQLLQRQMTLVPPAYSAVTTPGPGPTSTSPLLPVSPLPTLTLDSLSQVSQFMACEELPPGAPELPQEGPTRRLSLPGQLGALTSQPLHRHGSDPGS
In short: (§2)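 HEK-293 cells stably transfected with hERG (Kv11.1), whole-cell automated planar patch clamp. External solution 4 mM KCl, pH 7.4; internal KCl/KF/EGTA, pH 7.2. Protocol: 100 ms −40 mV reference step, 3 s at 20 mV, then 1 s at −40 mV for the outward tail current. After control, 3, 10, 30 μM cumulative, ~3 min each; amitriptyline 10 μM reference, then wash-out; two or three cells; DMSO ≤0.3% final.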

hERG (KCNH2) [4] = molecular target: T2, hERG (KCNH2); experiment: Inhibition of human ERG expressed in HEK293 cells assessed as decrease in channel current at 10 uM after 3 mins at -80 mV holding potential by automated patch-clamp electrophysiology assay; conditions: HEK293 cells that express hERG; in short: as §2
hERG (KCNH2) [5] = molecular target: T2, hERG (KCNH2); experiment: Inhibition of human ERG expressed in HEK293 cells assessed as decrease in channel current at 30 uM after 3 mins at -80 mV holding potential by automated patch-clamp electrophysiology assay; conditions: HEK293 cells that express hERG; in short: as §2
Kir3.1/Kir3.4 = molecular target: T3, Kir3.1/Kir3.4 (Homo sapiens, UniProt P48544+P48549); experiment: Inhibition of GTPgammaS-induced activation of GIRK1/4 (unknown origin) expressed in HEK293 cells assessed as decrease in channel current after 2 mins at -40 mV holding potential by automated patch-clamp electrophysiology assay
T3 sequence (P48549 whole entry): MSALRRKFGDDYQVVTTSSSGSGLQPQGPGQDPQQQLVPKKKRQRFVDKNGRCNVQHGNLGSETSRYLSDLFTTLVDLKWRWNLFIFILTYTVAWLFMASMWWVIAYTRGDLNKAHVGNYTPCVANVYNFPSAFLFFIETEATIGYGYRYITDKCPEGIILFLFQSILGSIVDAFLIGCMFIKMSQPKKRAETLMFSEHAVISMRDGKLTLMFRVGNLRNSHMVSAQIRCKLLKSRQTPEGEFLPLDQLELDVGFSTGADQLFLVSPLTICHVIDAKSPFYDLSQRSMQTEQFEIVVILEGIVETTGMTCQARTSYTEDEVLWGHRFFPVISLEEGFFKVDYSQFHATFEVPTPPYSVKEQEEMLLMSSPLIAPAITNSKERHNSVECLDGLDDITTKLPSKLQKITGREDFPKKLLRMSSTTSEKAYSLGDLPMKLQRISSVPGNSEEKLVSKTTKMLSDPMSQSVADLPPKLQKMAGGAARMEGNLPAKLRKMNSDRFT
T3 sequence (P48544 whole entry): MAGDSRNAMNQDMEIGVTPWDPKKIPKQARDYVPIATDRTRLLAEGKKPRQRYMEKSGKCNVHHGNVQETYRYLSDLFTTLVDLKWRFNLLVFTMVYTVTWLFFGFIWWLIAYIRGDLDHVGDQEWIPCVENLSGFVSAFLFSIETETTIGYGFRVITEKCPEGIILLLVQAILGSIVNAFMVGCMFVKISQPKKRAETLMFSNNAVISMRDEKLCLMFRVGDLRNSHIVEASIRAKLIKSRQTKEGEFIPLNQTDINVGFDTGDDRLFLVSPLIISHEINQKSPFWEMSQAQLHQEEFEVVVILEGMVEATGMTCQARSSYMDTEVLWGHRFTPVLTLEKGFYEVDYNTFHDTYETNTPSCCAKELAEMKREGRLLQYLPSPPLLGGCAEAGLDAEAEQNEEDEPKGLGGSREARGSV
In short: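 HEK-293 cells stably expressing Kir3.1/3.4, grown in MEM with 10% FBS and zeocin, trypsinised and resuspended serum-free. Whole-cell automated planar patch clamp. Internal solution contained 0.9 mM GTPγS. Recordings began in normal external solution (4 mM K+), then switched to high-K+ external solution (25 mM KCl, pH 7.4). Each cycle: step to 60 mV for 100 ms, 500 ms ramp to −140 mV, hold at −140 mV for 100 ms, about 0.1 Hz. Inward current taken from the −140 mV segment. After a 3 min control period, compound was added in rising concentrations, about 2 min each: 1 and 10 μM for screening on 2–3 cells, or 1, 3, 10 and 30 μM on at least 5 cells for IC50. Final DMSO was 0.3% or less. Current in K+-free solution served as baseline. 1 μM propafenone was the reference.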

Row | SMILES | inhibition [1] [%] | inhibition [2] [%] | inhibition at 0.05 h, 3 µM (hERG (KCNH2) [3]) [%] | inhibition at 0.05 h, 10 µM (hERG (KCNH2) [4]) [%] | inhibition at 0.05 h, 30 µM (hERG (KCNH2) [5]) [%] | IC50 (Kir3.1/Kir3.4) [µM]
1 | CCC(=O)O[C@@H]1[C@@H]2[C@@H](OC(C)=O)[C@@]34CO[C@@](C)([C@H](OC(C)=O)[C@@]2(OC(C)=O)C[C@@H]1C)[C@@H]3[C@@H](C(C)(C)OC(C)=O)C=CC4=O | 24 | 62 | 5 | 13 | 18 | 6.7
2 | CC(=O)O[C@@H]1[C@H]2[C@@H](OC(=O)C(C)C)[C@@H](C)C[C@]2(OC(C)=O)[C@@H](OC(C)=O)[C@]2(C)OC[C@]13C(=O)[C@H](OC(C)=O)[C@@H]1C[C@](C)(OC(C)=O)[C@@H]1[C@@H]23 | 28 | 61 | 8 | 16 | 23 | 9.7
3 | CCC(C)C(=O)O[C@H]1C(=O)[C@@]23CO[C@@](C)([C@H](OC(C)=O)[C@@]4(OC(C)=O)C[C@H](C)[C@H](OC(=O)c5cccnc5)[C@@H]4[C@H]2OC(C)=O)[C@@H]3[C@@H]2[C@H]1C[C@]2(C)OC(C)=O (stereo not given in full) | 31 | 72 | 4 | 14 | 25 | 4.9
4 | CC(=O)O[C@@H]1[C@H]2[C@@H](OC(=O)C(C)C)[C@@H](C)C[C@]2(OC(C)=O)[C@@H](OC(C)=O)[C@]2(C)OC[C@]13C(=O)C=C[C@H](C(C)(C)OC(C)=O)[C@@H]23 [EUPHORBIAPROLIFERIN C] | 34 | 69 | 0 | 4 | 16 | 4.7
5 | CC(=O)O[C@@H]1[C@H]2[C@@H](OC(=O)C(C)C)[C@@](C)(OC(=O)c3ccccc3)C[C@]2(OC(C)=O)[C@@H](OC(C)=O)[C@]2(C)OC[C@]13C(=O)[C@H](OC(=O)C(C)C)[C@@H]1C[C@](C)(OC(C)=O)[C@@H]1[C@@H]23 | 33 | 77 | 14 | 24 | 53 | –
6 | CC(=O)O[C@@H]1[C@H]2[C@@H](OC(=O)c3ccccc3)[C@@H](C)C[C@]2(OC(C)=O)[C@@H](OC(C)=O)[C@]2(C)OC[C@]13C(=O)C=C[C@H](C(C)(C)OC(C)=O)[C@@H]23 | 43 | 83 | 9 | 20 | 39 | 2.5
7 | CCC(=O)O[C@@H]1[C@@H]2[C@@H](OC(=O)c3ccccc3)[C@@]3(COC(=O)C(C)C)[C@H]4[C@H](C=C[C@H]3OC(C)=O)C(C)(C)O[C@]4(C)C(=O)[C@@]2(OC(C)=O)C[C@@H]1C | 21 | 47 | 11 | 24 | 40 | –

The next lines start with results.

Row | inhibition [1] [%] | inhibition [2] [%] | SMILES | inhibition at 0.05 h, 3 µM (hERG (KCNH2) [3]) [%] | inhibition at 0.05 h, 10 µM (hERG (KCNH2) [4]) [%] | inhibition at 0.05 h, 30 µM (hERG (KCNH2) [5]) [%] | IC50 (Kir3.1/Kir3.4) [µM]
8 | 26 | 70 | CCC(C)C(=O)O[C@H]1C(=O)[C@@]23CO[C@@](C)([C@H](OC(C)=O)[C@@]4(OC(C)=O)C[C@](C)(OC(=O)c5ccccc5)[C@H](OC(=O)C(C)C)[C@@H]4[C@H]2OC(C)=O)[C@@H]3[C@@H]2[C@H]1C[C@]2(C)OC(C)=O (stereo not given in full) | 14 | 30 | 40 | –
9 | 14 | 26 | CCC(C)C(=O)O[C@H]1C(=O)[C@@]23CO[C@@](C)([C@H](OC(C)=O)[C@@]4(OC(C)=O)C[C@](C)(O)[C@H](OC(=O)C(C)C)[C@@H]4[C@H]2OC(C)=O)[C@@H]3[C@@H]2[C@H]1C[C@]2(C)OC(C)=O (stereo not given in full) | 12 | 22 | 32 | –
10 | 30 | 69 | CCCCCC(=O)O[C@@H]1[C@@H]2[C@@H](O)[C@]34CC[C@H]5[C@@H]([C@H]3[C@@](C)(OC4)[C@H](OC(C)=O)[C@@]2(O)C[C@@H]1C)C5(C)C | 19 | 40 | 55 | –
11 | 28 | 48 | CC(=O)O[C@@H]1C[C@H]2[C@@H]([C@@H]3[C@]1(COC(=O)c1cccnc1)[C@H](OC(=O)c1ccccc1)[C@H]1[C@@H](OC(=O)C(C)C)[C@@H](C)C[C@]1(O)C(=O)[C@@]3(C)OC(C)=O)C2(C)C | 14 | 29 | 53 | –
12 | 11 | 24 | CCC(=O)O[C@@H]1[C@@H]2[C@@H](OC(C)=O)[C@@]34CO[C@@](C)([C@H](OC(C)=O)[C@@]2(OC(C)=O)C[C@]1(C)O)[C@@H]3[C@@H]1[C@@H](C[C@]1(C)OC(C)=O)[C@@H](OC(=O)C(C)CC)C4=O (stereo not given in full) | 8 | 20 | 33 | –
